Results: ChEMBL document CHEMBL1157142, “Alkyl deoxy-arabino-hexopyranosides: synthesis, surface properties, and biological activities” (Bioorg Med Chem, 2008)
Converted amounts (≈) assume the structure as drawn. The source made the active and inactive calls. The calls are words filed in the database; no cut-off is given here.

Tests used:
Salmonella enteritidis = assay: Antimicrobial activity against Salmonella enteritidis ATCC 13076 assessed as diameter of the inhibition zone after 24 hrs by paper disk agar diffusion method; type: functional, Salmonella enterica subsp. enterica serovar Enteritidis
Procedure, shortened: (§1)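 Overnight cultures were spread on agar: tryptone soy agar for Listeria, azide dextrose agar for Enterococcus, and nutrient agar for the other bacteria. 6.4 mm paper disks each received 300 µg of substance in 15 µL DMSO. Plates were incubated at 37 °C for 24 h and the inhibition-zone diameter measured. Chloramphenicol served as control. At least three replicates were run.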

Staphylococcus aureus [1] = assay: Antimicrobial activity against Staphylococcus aureus ATCC 25923 assessed as diameter of the inhibition zone after 24 hrs by paper disk agar diffusion method; type: functional; procedure, shortened: as §1
Aspergillus niger = assay: Antimicrobial activity against Aspergillus niger ATCC 16404 assessed as diameter of the inhibition zone after 48 hrs by paper disk agar diffusion method; type: functional
Procedure, shortened: (§2)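 Fungal disk diffusion: overnight cultures were spread on potato dextrose agar. 6.4 mm paper disks each carried 300 µg of substance in 15 µL DMSO. Plates were incubated at 25 °C for 48 h and the inhibition-zone diameter read. Actidione was the control for A. niger and chloramphenicol for C. albicans. At least three replicates were run.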

Candida albicans = assay: Antimicrobial activity against Candida albicans ATCC 10231 assessed as diameter of the inhibition zone after 48 hrs by paper disk agar diffusion method; type: functional; procedure, shortened: as §2
Pyricularia oryzae = assay: Antimicrobial activity against Pyricularia oryzae DSMZ 62938 assessed as diameter of the inhibition zone after 48 hrs by paper disk agar diffusion method; type: functional
Procedure, shortened: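 Overnight culture spread on potato dextrose agar; 6.4 mm paper disks loaded with compound dissolved in DMSO. […] served as the reference control. Plates incubated at 25 °C for 48 h, then the diameter of the inhibition zone was measured in mm. At least three replicates.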

Bacillus cereus [2] = assay: Antimicrobial activity against Bacillus cereus ATCC 11778 assessed as diameter of the inhibition zone after 24 hrs by paper disk agar diffusion method; type: functional; procedure, shortened: as §1
Bacillus subtilis [3] = assay: Antimicrobial activity against Bacillus subtilis ATCC 6633 assessed as diameter of the inhibition zone after 24 hrs by paper disk agar diffusion method; type: functional; procedure, shortened: as §1
Enterococcus faecalis [4] = assay: Antimicrobial activity against Enterococcus faecalis ATCC 29212 assessed as diameter of the inhibition zone after 24 hrs by paper disk agar diffusion method; type: functional; procedure, shortened: as §1
Escherichia coli = assay: Antimicrobial activity against Escherichia coli ATCC 8739 assessed as diameter of the inhibition zone after 24 hrs by paper disk agar diffusion method; type: functional; procedure, shortened: as §1
Listeria monocytogenes [5] = assay: Antimicrobial activity against Listeria monocytogenes ATCC 7644 assessed as diameter of the inhibition zone after 24 hrs by paper disk agar diffusion method; type: functional; procedure, shortened: as §1
Pseudomonas aeruginosa = assay: Antimicrobial activity against Pseudomonas aeruginosa ATCC 27853 assessed as diameter of the inhibition zone after 24 hrs by paper disk agar diffusion method; type: functional; procedure, shortened: as §1
Bacillus cereus [6] = assay: Antimicrobial activity against Bacillus cereus ATCC 11778 after 16 to 20 hrs by broth dilution method; type: functional; details: for MIC: Bacillus cereus, ATCC 11778
Procedure, shortened: (§3)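 Dilution method used overnight cultures and serial compound dilutions from 500 down to 1.95 µg/mL, with chloramphenicol from 50 to 0.195 µg/mL. Incubation was at 35 °C for 16–20 h, and MIC and MLC were determined. At least three replicates were run. Only compounds giving disk inhibition diameters of 11 mm or more were tested.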

Bacillus subtilis [7] = assay: Antimicrobial activity against Bacillus subtilis ATCC 6633 after 16 to 20 hrs by broth dilution method; type: functional; details: for MIC: Bacillus subtilis, ATCC 6633; procedure, shortened: as §3
Enterococcus faecalis [8] = assay: Antimicrobial activity against Enterococcus faecalis ATCC 29212 after 16 to 20 hrs by broth dilution method; type: functional; details: for MIC: Enterococcus faecalis, ATCC 29212; procedure, shortened: as §3
Listeria monocytogenes [9] = assay: Antimicrobial activity against Listeria monocytogenes ATCC 7644 after 16 to 20 hrs by broth dilution method; type: functional; details: for MIC: Listeria monocytogenes, ATCC 7644; procedure, shortened: as §3
Staphylococcus aureus [10] = assay: Antimicrobial activity against Staphylococcus aureus ATCC 25923 after 16 to 20 hrs by broth dilution method; type: functional; details: for MIC: Staphylococcus aureus, ATCC 25923; procedure, shortened: as §3
[11] = Cytotoxicity against human peripheral blood lymphocytes assessed as mitotic index at 10 ug/mL; details: pbl
Procedure, shortened: (§4)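 Heparinized whole blood from healthy donors was cultured in Ham's F-10 with 15% fetal calf serum, phytohemagglutinin, L-glutamine, streptomycin and penicillin. Compounds at 10 or 100 µg/mL were added after 24 h and culture continued to 48 h. Colcemid (0.5 µg/mL final) was present for the last 3 h. Mitotic index was scored on metaphase spreads at 500×. 2% H2O2 was the positive control.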

[12] = Cytotoxicity against human peripheral blood lymphocytes assessed as mitotic index at 100 ug/mL; details: pbl; procedure, shortened: as §4
Bacillus cereus [13] = assay: Antimicrobial activity against Bacillus cereus ATCC 11778 after 1 year; type: functional, organism-based

Row | Structure (SMILES) | inhibition zone (IZ) (Salmonella enteritidis) [mm] | inhibition zone (IZ) (Staphylococcus aureus [1]) [mm] | inhibition zone (IZ) (Aspergillus niger) [mm] | inhibition zone (IZ) (Candida albicans) [mm] | inhibition zone (IZ) (Pyricularia oryzae) [mm] | inhibition zone (IZ) (Bacillus cereus [2]) [mm] | inhibition zone (IZ) (Bacillus subtilis [3]) [mm] | inhibition zone (IZ) (Enterococcus faecalis [4]) [mm] | inhibition zone (IZ) (Escherichia coli) [mm] | inhibition zone (IZ) (Listeria monocytogenes [5]) [mm] | inhibition zone (IZ) (Pseudomonas aeruginosa) [mm] | MIC (Bacillus cereus [6]) [µg/mL] | MIC (Bacillus subtilis [7]) [µg/mL] | MLC (Enterococcus faecalis [8]) [µg/mL] | MIC (Enterococcus faecalis [8]) [µg/mL] | MLC (Listeria monocytogenes [9]) [µg/mL] | MIC (Listeria monocytogenes [9]) [µg/mL] | MIC (Staphylococcus aureus [10]) [µg/mL] | Activity [11] | Activity [12] | also measured
1 | CCCCCCCCCCCCO[C@@H]1C[C@H](O)[C@@H](O)[C@H](C)O1 | <6.4 | <6.4 | <6.4 | <6.4 | <6.4 | <6.4 | <6.4 | <6.4 | <6.4 | <6.4 | <6.4 |  |  |  |  |  |  |  |  |  | 
2 | CCCCCCCCCCCCO[C@H]1C[C@@H](O)[C@H](O)[C@@H](CO)O1 | <6.4 | <6.4 | <6.4 | 10 | <6.4 | 10 | 10 | 17 | <6.4 | <6.4 | <6.4 | > 500 | > 500 | >500 | 31.3 (≈ 94.1 µM) | >500 | 250 (≈ 752 µM) | > 500 | 13.5 | 6.75 | 
3 | CCCCCCCCCCCCO[C@H]1C[C@H](O)[C@@H](O)[C@H](C)O1 | <6.4 | 9 | <6.4 | <6.4 | <6.4 | 27 | 25 | 13 | <6.4 | 12 | <6.4 | 7.8 (≈ 24.6 µM) | 7.8 (≈ 24.6 µM) | >250 | 15.6 (≈ 49.3 µM) | 62.5 (≈ 197 µM) | 31.3 (≈ 98.9 µM) |  |  |  | MLC (Bacillus cereus [6]): 7.8 µg/mL (≈ 24.6 µM); MLC (Bacillus subtilis [7]): 15.6 µg/mL (≈ 49.3 µM); Activity (Bacillus cereus [13]): Active
4 | CCCCCCCCO[C@@H]1C[C@@H](O)[C@H](O)[C@@H](CO)O1 | <6.4 | <6.4 | <6.4 | <6.4 | <6.4 | <6.4 | <6.4 | <6.4 | <6.4 | <6.4 | <6.4 |  |  |  |  |  |  |  | 10.75 | 3 | 
5 | CCCCCCCCO[C@H]1C[C@H](O)[C@@H](O)[C@H](C)O1 | <6.4 | 11 | <6.4 | 10 | 13 | 12 | 12 | 10 | 8 | 10 | 8 | 250 (≈ 960 µM) | 250 (≈ 960 µM) |  |  |  |  | 500 (≈ 1920 µM) |  |  | MLC (Bacillus cereus [6]): 500 µg/mL (≈ 1920 µM); MLC (Bacillus subtilis [7]): >500 µg/mL; MLC (Staphylococcus aureus [10]): 500 µg/mL (≈ 1920 µM)
6 | CCCCCCCCO[C@@H]1C[C@H](O)[C@@H](O)[C@H](C)O1 | <6.4 | 12 | <6.4 | 11 | <6.4 | 12 | 10 | 9 | 9 | 10 | 9 | > 500 | > 500 |  |  |  | > 500 | > 500 |  |  | 
7 | CCCCCCCCCCCCO[C@@H]1C[C@@H](O)[C@H](O)[C@@H](CO)O1 | <6.4 | <6.4 | <6.4 | 9 | <6.4 | <6.4 | 9 | <6.4 | <6.4 | 10 | <6.4 |  |  |  |  |  |  |  | 13.5 | 7.75 | 
8 | CCCCCCCCO[C@H]1C[C@@H](O)[C@H](O)[C@@H](CO)O1 | <6.4 | <6.4 | <6.4 | <6.4 | <6.4 | 11 | 12 | 14 | <6.4 | <6.4 | <6.4 | > 500 | > 500 | >500 | 31.3 (≈ 113 µM) |  |  |  |  |  | 
9 | O=C(N[C@H](CO)[C@H](O)c1ccc([N+](=O)[O-])cc1)C(Cl)Cl [CHLORAMPHENICOL] |  |  |  |  |  |  |  |  |  |  |  | 6.3 (≈ 19.5 µM) | 3.1 (≈ 9.59 µM) | >50 | 6.3 (≈ 19.5 µM) | >50 | 6.3 (≈ 19.5 µM) | 6.3 (≈ 19.5 µM) |  |  | MLC (Bacillus cereus [6]): 12.5 µg/mL (≈ 38.7 µM); MLC (Bacillus subtilis [7]): >50 µg/mL; MLC (Staphylococcus aureus [10]): >50 µg/mL
